The record followed here is ChEMBL document CHEMBL3804796, “Discovery of Novel 3,3-Disubstituted Piperidines as Orally Bioavailable, Potent, and Efficacious HDM2-p53 Inhibitors” (ACS Med Chem Lett, 2016).

The target in data set [1] is T1, Tumour suppressor p53/oncoprotein Mdm2 (Homo sapiens, UniProt Q00987). Put plainly: Inhibition of human recombinant His-tagged MDM2 (1 to 118 residues) interaction with FAM-tagged p53-based peptide (unknown origin) incubated for 15 mins by fluorescence polarization assay. In kind it is protein assay. For orientation: In fluorescence polarisation assays a small probe gives low polarisation when free and higher when bound to something large.

Data set [2] is described as follows: Intrinsic clearance in human liver microsomes. In kind it is ADME. Particulars: read-out: CLH. A general note: Microsomes from liver hold many membrane-bound enzymes, among them those of drug oxidation.
A short description of data set [3]: Permeability from apical to basolateral side in human Caco2 cells. The data set is classed as ADME, cell-based. Particulars: Caco-2, read-out: permeability. For orientation: Passage across Caco-2 layers is used to estimate intestinal permeability.
In data set [4] the test system is Mus musculus. The data set is described as follows: Dose normalized AUC (0 to 24 hrs) in mouse at 1 mg/kg, po administered as single dose. In kind it is ADME, organism-based. The conditions noted are these: in vivo. The method in brief: (§1)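 Single oral dose of 1 mg/kg. Vehicle was 20% HPBCD for mouse and 0.4% HPMC for dog and monkey. Plasma AUC over 0–24 h, dose-normalized, reported in μM·h.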

Data set [5] is described as follows: Oral bioavailability in mouse at 20 mg/kg. The conditions noted are these: in vivo. The data set is classed as ADME, organism-based.
The nature of data set [6]: Antiproliferative activity against human SJSA1 cells expressing wild type p53 after 72 hrs by CellTitre-Glo assay. The conditions noted are these: SJSA-1, 72 h.
Data set [7] is described as follows: AUC in mouse at 20 mg/kg, po or 2 mg/kg, iv. In kind it is ADME, organism-based. The conditions noted are these: in vivo.
Data set [8] deals with A549. The data set is described as follows: Antitumor activity against human A549 cells xenografted in nude mouse assessed as tumor growth inhibition at 20 mg/kg, ip once weekly for 30 days relative to control. The data set is classed as functional. Particulars: 720 h, read-out: TGI. The method in brief:
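Mice bearing A549 NSCLC xenografts. The test agent was given orally, either daily or intermittently (daily for 3 days, then 4 days off). Paclitaxel was given at 20 mg/kg ip weekly, alone or in combination. Read-out was tumor growth inhibition.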

Data set [9] in a line: Antiproliferative activity against human HCT116 cells expressing wild type p53 after 72 hrs by CellTitre-Glo assay. In kind it is functional, cell-based. Particulars: HCT-116, 72 h. Summed up: (§2)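 Cancer cell lines of known p53 coding-region status (checked by direct sequencing) were exposed to the compound for 72 h. Viability was read with CellTiter-Glo, and the IC50 was taken from these readings.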

Data set [10] in a line: Antiproliferative activity against p53 null human H1299 cells after 72 hrs by CellTitre-Glo assay. The data set is classed as functional, cell-based. Particulars: NCI-H1299, 72 h. The method in brief: as §2
Data set [11] deals with Canis familiaris. Put plainly: Dose normalized AUC (0 to 24 hrs) in dog at 1 mg/kg, po administered as single dose. The data set is classed as ADME, organism-based, Canis lupus familiaris. Particulars: in vivo. Summed up: as §1
Data set [12] has as its target T1, Tumour suppressor p53/oncoprotein Mdm2. Put plainly: Inhibition of MDM2/p53 interaction in human HCT116 cells assessed as activation of p53 transcription by luciferase reporter gene assay. In kind it is cell-based, HCT-116. Summed up: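 p53 transcriptional activation measured in HCT116 cells with a p53 response element–driven luciferase reporter (P53RE-Luc).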

Data set [13] in a line: Solubility of compound in pH 7.4 phosphate buffer. In kind it is physicochemical.
The subject of data set [14] is SK-UT-1. The data set is described as follows: Antiproliferative activity against human SK-UT-1 cells harboring mutant p53 after 72 hrs by CellTitre-Glo assay. In kind it is functional, cell-based. Particulars: SK-UT-1, 72 h. Summed up: as §2
Data set [15] deals with Rhesus monkey. Put plainly: Dose normalized AUC (0 to 24 hrs) in monkey at 1 mg/kg, po administered as single dose. In kind it is ADME, organism-based, Macaca mulatta. The conditions noted are these: in vivo. Summed up: as §1
For data set [16], the system named is SJSA-1. Put plainly: Induction of apoptosis in human SJSA1 cells assessed as caspase 3/7 activation. In kind it is functional, cell-based.
Data set [17] concerns A2780. Put plainly: Antitumor activity against human A2780 cells xenografted in nude mouse harboring wild type p53 assessed as tumor growth inhibition at 40 mg/kg, ip once weekly for 15 days relative to control. Particulars: 360 h, read-out: TGI.

Converted amounts (≈) assume the structure as drawn.

T1 sequence (P04637 whole entry, the tested form may be a part): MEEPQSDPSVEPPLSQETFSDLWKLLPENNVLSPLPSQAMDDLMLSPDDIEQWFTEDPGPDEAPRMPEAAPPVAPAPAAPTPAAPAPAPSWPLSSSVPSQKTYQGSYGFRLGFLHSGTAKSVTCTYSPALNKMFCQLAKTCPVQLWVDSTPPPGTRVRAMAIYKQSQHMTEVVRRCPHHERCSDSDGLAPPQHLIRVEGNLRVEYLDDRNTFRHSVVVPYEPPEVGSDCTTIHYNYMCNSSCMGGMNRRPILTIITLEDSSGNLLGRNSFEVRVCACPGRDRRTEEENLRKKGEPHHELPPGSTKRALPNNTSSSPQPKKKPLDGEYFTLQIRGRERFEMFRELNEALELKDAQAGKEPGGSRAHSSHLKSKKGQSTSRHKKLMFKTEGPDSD
T1 sequence (Q00987 whole entry, the tested form may be a part): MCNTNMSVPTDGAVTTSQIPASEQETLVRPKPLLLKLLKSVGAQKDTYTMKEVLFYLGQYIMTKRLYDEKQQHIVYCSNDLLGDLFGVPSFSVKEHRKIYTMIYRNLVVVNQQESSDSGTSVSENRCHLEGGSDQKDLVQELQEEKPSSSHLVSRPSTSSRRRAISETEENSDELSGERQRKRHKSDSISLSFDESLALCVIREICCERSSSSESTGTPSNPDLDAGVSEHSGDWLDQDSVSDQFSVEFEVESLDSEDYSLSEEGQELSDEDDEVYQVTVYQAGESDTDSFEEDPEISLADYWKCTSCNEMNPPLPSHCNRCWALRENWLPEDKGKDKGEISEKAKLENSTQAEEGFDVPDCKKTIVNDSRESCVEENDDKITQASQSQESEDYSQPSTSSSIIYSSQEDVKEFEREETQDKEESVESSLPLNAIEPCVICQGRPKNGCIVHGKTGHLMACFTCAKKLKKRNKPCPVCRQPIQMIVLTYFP

In the case of `CCC[C@H]1N(C(=O)c2cnccc2C(F)(F)F)CCC[C@@]1(Oc1cccs1)C(=O)N1CCN(c2ccccc2OCCO)CC1` (racemic), the IC50 – broadly, the midpoint of a concentration-inhibition curve – in data set [1] came to 2900 nM.
The same measure, in the same setting: the figure for `CCC[C@H]1N(C(=O)c2cnccc2C(F)(F)F)CCC[C@@]1(Oc1csc(C(F)(F)F)c1C)C(=O)N1CCN(c2ccccc2OCCO)CC1` is 58 nM.
For the compound `CCC[C@@H]1N(C(=O)c2cnccc2C(F)(F)F)CCC[C@]1(Oc1ccc(C(F)(F)F)cc1)C(=O)N1CCN(c2ccccc2OCCO)CC1` (single isomer, unassigned), in data set [2], the CLint scaled is 23 mL/min/kg. Also, the IC50 was 40 nM in [1] and 460 nM in data set [6]. Further, the Papp A→B in data set [3] turned out to be 9.9 ×10⁻⁶ cm/s. The AUC/dose in data set [4] worked out at 1.2 µM·h. The bioavailability (usually dose-corrected exposure relative to a reference, in per cent) in [5] amounted to 92%. In addition, the exposure (AUC) (commonly the area under the concentration-time curve, a measure of exposure) in data set [7] turned out to be 8.7 µM·h.
As to `COCCOc1ccccc1N1CCN(C(=O)[C@]2(Oc3ccc(C(F)(F)F)cc3)CCCN(C(=O)c3cnccc3C(F)(F)F)[C@@H]2CCO)CC1`, in [6], the IC50 was found to be 530 nM.
Take `CC(=O)O[C@H]1C(=O)[C@@]2(C)[C@H]([C@H](OC(=O)c3ccccc3)[C@]3(O)C[C@H](OC(=O)[C@H](O)[C@@H](NC(=O)c4ccccc4)c4ccccc4)C(C)=C1C3(C)C)[C@]1(OC(C)=O)CO[C@@H]1C[C@@H]2O` [PACLITAXEL]: in data set [8], the inhibition in vivo at 20 mg/kg came out at 54%.
As for `CCC[C@@H]1N(C(=O)c2cnccc2C(F)(F)F)CCC[C@]1(Oc1csc(C(F)(F)F)c1)C(=O)N1CCN(c2ccccc2OCC(=O)NC)CC1` (single isomer, unassigned), the CLint scaled in data set [2] was determined as 13 mL/min/kg. For the same compound, the half-maximal inhibitory concentration (IC50) in data set [1] was 4 nM; in data set [9], 470 nM; in [10] it was greater than 17000 nM; in data set [14], greater than 10000 nM; in data set [16], 300 nM; in data set [6], 110 nM. Besides, the Papp A→B in [3] is 18.1 ×10⁻⁶ cm/s. In addition, the AUC/dose was 0.2 µM·h in data set [11], 0.3 µM·h in [15] and 2 µM·h in [4]. For the same compound, the EC50 (commonly the concentration giving half of the maximal effect) in [12] was determined as 400 nM. Also, the solubility – broadly, how much of the substance goes into solution per volume – in [13] stood at 12 µM (≈ 8.9 µg/mL).
As to `CCC[C@H]1N(C(=O)c2cnccc2C(F)(F)F)CCC[C@@]1(Oc1csc(C(F)(F)F)c1)C(=O)N1CCN(c2ccccc2OC(C)(C)CO)CC1`, the values for the IC50 in data set [1] and in data set [6] were 25 nM and 1100 nM, respectively.
Regarding `C=CC[C@H]1N(C(=O)c2cnccc2C(F)(F)F)CCC[C@@]1(Oc1cc(C2CC2)cs1)C(=O)N1CCN(c2ccccc2OCCCC(=O)O)CC1`, the IC50 in [1] came to 3500 nM.
In [6], `COc1ccc(C2=N[C@@H](c3ccc(Cl)cc3)[C@@H](c3ccc(Cl)cc3)N2C(=O)N2CCNC(=O)C2)c(OC(C)C)c1` [NUTLIN-3] displayed an IC50 of 1900 nM.
On to `CCC[C@@H]1N(C(=O)c2cnccc2C(F)(F)F)CCC[C@]1(Oc1nc(C(F)(F)F)cs1)C(=O)N1CCN(c2ccccc2OCCO)CC1` (racemic), for which the IC50 in data set [1] turned out to be 1100 nM.
`COc1ccccc1N1CCN(C(=O)C2(Oc3ccc(C(F)(F)F)cc3)CCCN(C(=O)c3cnccc3C(F)(F)F)C2)CC1` (stereo not given): in data set [6], the midpoint of inhibition, the IC50, lay at 5500 nM.
As to `CCC[C@@H]1N(C(=O)c2cnccc2C(F)(F)F)CCC[C@]1(Oc1csc(C(F)(F)F)c1)C(=O)N1CCN(c2ccccc2OCC2(CC(=O)O)CC2)CC1` (single isomer, unassigned), in data set [1], the IC50 came out at 33 nM.
As to `CCC[C@H]1N(C(=O)c2cnccc2C(F)(F)F)CCC[C@@]1(Oc1csc(C(F)(F)F)c1)C(=O)N1CCN(c2ccccc2OCC(=O)O)CC1`, the figures for the IC50 in data set [1] and in data set [6] were 2 nM and 1100 nM, respectively. Moreover, the Papp A→B in data set [3] was determined as 0.7 ×10⁻⁶ cm/s. This compound returned an AUC/dose in [4] of 0.02 µM·h.
With `CCC[C@H]1N(C(=O)c2cnccc2C(F)(F)F)CCC[C@@]1(Oc1csc(C(F)(F)F)c1Cl)C(=O)N1CCN(c2ccccc2OCCO)CC1`, the IC50 in data set [1] came out at 130 nM.
`CCC[C@H]1N(C(=O)c2cnccc2C(F)(F)F)CCC[C@@]1(Oc1csc(C(F)(F)F)c1)C(=O)N1CCN(c2ccccc2OCC(C)(C)O)CC1`: the IC50 turned out to be 23 nM in [1] and 600 nM in [6].
The matching figures for `CCC[C@@H]1N(C(=O)c2cnccc2C(F)(F)F)CCC[C@]1(Oc1csc(C(F)(F)F)c1)C(=O)N1CCN(c2ccccc2OCCC(C)(C)C(=O)O)CC1` (single isomer, unassigned): 10 nM and 280 nM.
The matching figures for `CCC[C@H]1N(C(=O)c2cnccc2C(F)(F)F)CCC[C@@]1(Oc1csc(C(F)(F)F)c1)C(=O)N1CCN(c2ccccc2OCCCCC(=O)O)CC1`: 7 nM and 170 nM.
With `CCC[C@@H]1N(C(=O)c2cnccc2C(F)(F)F)CCC[C@]1(Oc1csc(C(F)(F)F)c1)C(=O)N1CCN(c2ccccc2OCCO)CC1` (single isomer, unassigned), the CLint scaled in data set [2] amounted to 14 mL/min/kg. Also, the IC50 in data set [1] is 15 nM; in data set [9] it was 390 nM; in data set [10], greater than 17000 nM; in data set [14], greater than 17000 nM; in data set [16], 300 nM; in data set [6], 180 nM. The values for the AUC/dose in data set [11], in [15] and in data set [4] were 0.2 µM·h, 0.3 µM·h and 2 µM·h, respectively. The EC50 in [12] stood at 400 nM. In addition, in [13], the concentration in solution (solubility) came to 10 µM (≈ 7.15 µg/mL).
With `CCC[C@@H]1N(C(=O)c2cnccc2C(F)(F)F)CCC[C@]1(Oc1cc(C(F)(F)F)n(C)n1)C(=O)N1CCN(c2ccccc2OCCO)CC1` (racemic), in data set [1], the IC50 is 6300 nM.
As to `CCC[C@@H]1N(C(=O)c2cnccc2C(F)(F)F)CCC[C@]1(Oc1cc(C(F)(F)F)cs1)C(=O)N1CCN(c2ccccc2OCCO)CC1` (racemic), the IC50 in data set [1] is 170 nM.
Turning to `CC(=O)O[C@@]12CO[C@@H]1C[C@H](O)[C@@]1(C)C(=O)[C@H](O)C3=C(C)[C@@H](OC(=O)[C@H](O)[C@@H](NC(=O)OC(C)(C)C)c4ccccc4)C[C@@](O)([C@@H](OC(=O)c4ccccc4)[C@H]21)C3(C)C` [DOCETAXEL ANHYDROUS], in data set [17], the inhibition in vivo at 40 mg/kg came to 53%.
As to `CCC[C@@H]1N(C(=O)c2cnccc2C(F)(F)F)CCC[C@]1(Oc1csc(C(F)(F)C(F)(F)F)c1)C(=O)N1CCN(c2ccccc2OCCO)CC1` (single isomer, unassigned), the values for the IC50 in data set [1] and in [6] were 25 nM and 1100 nM, respectively.
`CCC[C@H]1N(C(=O)c2cnccc2C(F)(F)F)CCC[C@@]1(Oc1cc(C(F)(F)F)sc1C)C(=O)N1CCN(c2ccccc2OCCO)CC1`: the IC50 in [1] worked out at 470 nM.
Same read-out and setting: next, `CCC[C@H]1N(C(=O)c2cnccc2C(F)(F)F)CCC[C@@]1(Oc1cc(I)cs1)C(=O)N1CCN(c2ccccc2OCCO)CC1` (racemic): 90 nM.
For the compound `CCC[C@H]1N(C(=O)c2cnccc2C(F)(F)F)CCC[C@@]1(Oc1csc(C(F)(F)F)c1)C(=O)N1CCN(c2ccccc2OCC(C)(C)C(=O)O)CC1`, the half-inhibitory concentration (IC50) in [1] amounted to 4 nM; in [6], 260 nM.
The matching figures for `CCC[C@H]1N(C(=O)c2cnccc2C(F)(F)F)CCC[C@@]1(Oc1csc(C(F)(F)F)c1)C(=O)N1CCN(c2ccccc2OC(C)(C)C(=O)O)CC1`: 11 nM and 80 nM.
